# TCR CD3 inh = human TCR-CD3 binding inhibition; TAMRA-labeled TCR probe fluorescence, biochemical; inhibition, % at 9.4 µM; 0.37% of 360,000 active; AID 651800; in the data active = inhibition above about 19%;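 note: recombinant mutant TCR 2C K166C tagged with TAMRA read by polarization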
# PRMT1 FP inh = PRMT1 (human) inhibition, primary screen; recombinant PRMT1, activity-based probe fluorescence polarization; inhibition, % at 2.79 µM; 1.3% of 370,000 active; AID 652257;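 active = inhibition above about 21% made by adding two undisclosed values, limit read from the data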
# Target sequence (Q99873 whole entry, looked up): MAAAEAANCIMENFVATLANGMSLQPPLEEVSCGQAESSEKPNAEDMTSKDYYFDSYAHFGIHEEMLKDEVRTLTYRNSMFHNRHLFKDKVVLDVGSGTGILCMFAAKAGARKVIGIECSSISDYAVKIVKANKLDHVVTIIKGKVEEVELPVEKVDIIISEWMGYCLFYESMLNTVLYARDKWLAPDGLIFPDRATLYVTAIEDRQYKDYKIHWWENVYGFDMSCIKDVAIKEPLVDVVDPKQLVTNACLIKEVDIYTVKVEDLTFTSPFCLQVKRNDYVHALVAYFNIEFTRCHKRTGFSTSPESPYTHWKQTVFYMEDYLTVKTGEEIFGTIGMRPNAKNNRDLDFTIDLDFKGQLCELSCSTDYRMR
# rCAG binder = binds r(CAG) RNA repeats; 1.3% of 370,000 active; inhibition, % at 3 µM; r(CAG) RNA repeat, TO-PRO-1 dye displacement fluorescence; AID 651821;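 active = inhibition above the plate cutoff, the mean of all test compounds on that plate plus 3 SD, cut at about 35% in these data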;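 note: higher means more dye released from RNA so lower well fluorescence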
# mABHD4 FP = ABHD4 (mouse) inhibition, primary FP screen; Q8VD66; purified mABHD4, FP-Rh probe fluorescence polarization; inhibition, % at 8.92 µM; 0.54% of 370,000 active; AID 720543;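 active = inhibition exceeding the mean over every tested compound plus 3 SD, cut at about 30% in these data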
#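 system = mouse ABHD4 enzyme, wild type | medium = HEPES pH 7.0, NaCl, Pluronic buffer | also added = FP-Rh probe | incubation = Enzyme–compound pre-incubation 45 min, then probe 60 min, both 25 °C | technique = fluorescence polarization, excitation 525 nm, emission 598 nm, BODIPY TMR filters | controls = S159A mutant high control, sample median low control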
# SIAE primary = blocks human sialic acid acetylesterase; inhibition, % at 9.66 µM; Q9HAT2; 0.69% of 370,000 active; SIAE FP-Rh probe binding, fluorescence polarization;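 active = inhibition above a cutoff: mean of compounds within the control limits plus 3 SD of those, cut at about 17% in these data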
# rCAG binder conf = r(CAG) RNA repeat binding, confirmation; inhibition, % at 3 µM; TO-PRO-1 dye displacement fluorescence; shares compounds with rCAG binder; 70% of 4,300 active;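 active = inhibition above a per-plate cutoff, the mean inhibition of sample wells plus 3 SD, cut at about 35% in these data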;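 note: loss of TO-PRO-1 fluorescence as compound displaces dye from 1x1 AA loop RNA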
# dCAG dye counter = disrupts DNA CAG TO-PRO-1 complex, flagging rCAG hits | shares compounds with rCAG binder | d(CAG) DNA oligo TO-PRO-1 dye displacement, fluorescence | inhibition, % at 3 µM | 94% of 4,300 active | AID 652068;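 active = inhibition above its plate's cutoff, the mean test-well inhibition plus 3 SD, cut at about 4.8% in these data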;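 note: hits displace the dye from DNA and so lower well fluorescence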
# A number is an active result; - = inactive; . = no result shown. Most compounds without a hit are left out; they make up all but 3.3% or so of the library.
SMILES,TCR CD3 inh,PRMT1 FP inh,rCAG binder,mABHD4 FP,SIAE primary,rCAG binder conf,dCAG dye counter
NC(=S)n1[nH]c(-c2ccc([N+](=O)[O-])cc2)c(N=Nc2ccccc2[N+](=O)[O-])c1=O,-,-,-,-,-,.,.
C[C@@H]1CN([C@@H](C)CO)S(=O)(=O)c2ccc(/C=C/c3ccccc3)cc2O[C@@H]1CN(C)Cc1ccc(C(=O)O)cc1,-,-,59.8,-,-,65.8,24.6
O=C(Nc1nc2ncccn2c1-c1ccc(C(F)(F)F)cc1)C1CC1,.,-,-,-,-,.,.
O=C(CSCc1ccccc1)NNC(=S)Nc1cccc(Cl)c1Cl,-,-,58,-,-,65,26
O=C(Nc1cccc(C(F)(F)F)c1)C(Sc1n[nH]c(=O)[nH]c1=O)c1ccccc1 (stereo unspecified),-,-,39,-,-,38,12
CCn1c2ccccc2c2cc(NC(=O)COC(=O)c3ccc(NC(=O)CC#N)cc3)ccc21,-,-,46.7,-,-,34.6,21.3
COc1cc([C@@H]2CC=C(C(=O)O)[C@H](c3ccc(Cl)cc3)N2S(=O)(=O)c2ccc(C)cc2)cc(OC)c1OC,-,-,35,-,-,-,7.6
CC1=CCC(C(=O)O)C(C(=O)Nc2ccc(-c3nc4ccc(C)cc4s3)cc2)C1 (stereo unspecified),-,-,67,-,-,73,36
CCOc1ccc2[nH]c(=O)c(C(c3nnnn3Cc3ccco3)N3CCN(C)CC3)cc2c1 (stereo unspecified),-,-,-,-,-,.,.
O=C(Cc1ccccc1)NC1CCCc2c1cnn2-c1ccc(F)cc1F (stereo unspecified),.,-,.,-,-,.,.
CCc1ccc(C(=O)NNc2ccc(F)cc2F)cc1,-,-,-,-,-,.,.
CC(C)C(NC(=O)[C@H](Cc1ccccc1)NC(=O)OCc1ccccc1)P(=O)(O)OC(Cc1ccccc1)C(=O)O (stereo partly specified),.,-,.,-,-,.,.
N#Cc1ccc(/C=C2\CC3(OC(=O)c4ccc(F)cc4)CCCN2C3)cc1 (stereo unspecified),.,-,-,-,-,.,.
N#Cc1c(SCC(=O)Nc2ccc(C(F)(F)F)cc2)sc2c(O)cc(=O)[nH]c12,-,-,53,-,-,-,11
c1nc(NCC2CCCC2)c2cc(-c3ccc4c(c3)OCO4)ccc2n1,.,-,.,-,-,.,.
COc1cc(/C=C/C(=O)O)cc(OC)c1OC,-,-,-,-,-,.,.
O=C(CCc1ccccc1)N[C@H]1[C@H](O)CCC[C@@]12C(=O)N(Cc1ccccc1)c1ccc(-c3ccccc3)cc12,.,-,-,-,-,.,.
CC1CCN(C(=O)c2ccccc2NS(=O)(=O)c2ccccc2)CC1,-,-,-,-,-,.,.
Clc1ccc(-c2cn(-c3ccc(Cl)cc3)c3[n+]2CCCCC3)cc1,-,-,-,-,-,.,.
Cc1ccccc1S(=O)(=O)Nc1ncnc2scc(-c3ccccc3)c12,-,-,55,-,-,50,16
Nc1[nH]n2c(=O)c3c(nc2c1N=Nc1ccccc1)CCCC3,-,-,34.6,-,-,-,-
O=C(O)c1cccc(CSc2nc(-c3ccccc3)cc(C(F)(F)F)n2)c1,-,-,62.4,-,-,48.2,13.7
CC(=O)Nc1ccc(S(=O)(=O)Nc2nc3ccc(C)cc3s2)cc1,-,-,-,-,-,.,.
COc1cc(/C=C2\SC(=S)N(Nc3ncc(C(F)(F)F)cc3Cl)C2=O)ccc1O,-,-,52.6,-,-,62.7,32.4
Oc1ccc(/C=C/c2ccc3cccc(O)c3n2)cc1Br,-,-,50,-,-,-,14
SMILES,TCR CD3 inh,PRMT1 FP inh,rCAG binder,mABHD4 FP,SIAE primary,rCAG binder conf,dCAG dye counter
Oc1ccc(-c2cn3ccccc3n2)cc1O,-,-,-,-,-,.,.
CCOc1ccc(NC(=O)Nc2nc(SCC)ns2)cc1,-,-,64.8,-,-,-,18.5
COc1ccc(C(=O)c2[nH]c(N)c(C(=O)NCCc3c[nH]c4ccccc34)c2-c2ccc(Cl)cc2)cc1,-,-,-,-,-,.,.
Cc1c(CC(=O)N[C@@H](C)C(=O)O)c(=O)oc2c(C)c3occ(-c4ccccc4)c3cc12,-,-,38,-,-,50,15
COc1ccc(Cn2c(NC(=O)c3ccccc3)nc(Cc3ccccc3)c2-c2ccccc2)c(OC)c1,.,-,-,-,-,.,.
NC(c1ccccc1)c1csc(NC(=O)Nc2ccc(OC(F)(F)F)cc2)n1 (stereo unspecified),-,-,41,-,-,35,13
CC(C)(C)c1ccc(OCCCC(=O)NNC(=O)c2ccccc2O)cc1,-,-,-,-,-,.,.
O=S(=O)(NCc1ccc(Cl)cc1)c1ccc(Br)cc1C1CC[C@@H](O)C1 (stereo partly specified),-,-,-,-,-,.,.
C[C@H]1[C@@H](OC(=O)Nc2ccc(C#N)cc2)CC[C@@]23CCCN2C(=O)CCC[C@@H]13,.,-,.,-,-,.,.
COc1cc(C2NC(=S)NC(C)=C2C(=O)Nc2cc(C)cc(C)c2)ccc1O (stereo unspecified),-,-,-,-,-,.,.
COC(=O)c1c(NC(=O)/C=C/C(=O)O)sc(C)c1-c1ccc(C)c(C)c1,-,-,36.7,-,-,35.6,9.1
CCCc1cc(=O)oc2cc(C)cc(OCC(=O)O)c12,-,-,-,-,-,.,.
Nc1nc2ncccc2cc1C(=O)C1=C(c2ccccc2)Cc2ccccc21,.,-,-,-,-,.,.
Cc1ccc(-c2cc(C(=O)NN=Cc3c4ccccc4cc4ccccc34)[nH]n2)cc1C,.,-,-,-,-,.,.
Cc1nn(CCc2nn[nH]n2)c2nc(-c3ccccc3)cc(C(F)(F)F)c12,-,-,43.6,-,-,-,-
Cc1ccc(C(=O)Nc2ccccc2C(=O)NC(Cc2ccccc2)C(=O)O)cc1 (stereo unspecified),-,-,43,-,-,38,8.7
O=C(Cc1ccc(Cl)cc1)Nc1cccc(C(=O)Nc2ccccc2C(=O)O)c1,-,-,74,-,-,64,24
O=C(NCc1ccccc1F)C1CCC(CNS(=O)(=O)c2cccc3cccnc23)CC1 (stereo unspecified),.,-,-,-,-,.,.
Cc1cccc(C(=O)Nc2nnc(S(=O)(=O)N(C)Cc3ccco3)s2)c1,-,-,37,-,-,37,13
C#CCNC(=O)C[C@@H]1C[C@@]2(C(=O)OCC)CCCC=C2N(Cc2cccc3ccccc23)C1=O,-,-,-,-,-,.,.
CCCCCCCCCC(=O)N1c2ccccc2NC(=O)C1CC(=O)Nc1ccc(C(=O)O)cc1 (stereo unspecified),-,-,74.1,-,-,69.5,29.5
COC(=O)[C@]12C[C@H](CC(=O)N3CCSCC3)C(=O)N(Cc3cccc4ccccc34)C1=C[C@H](C1CCCC1)O[C@@H]2C,.,-,-,-,-,.,.
Cc1cc(C(=O)OCC(=O)Nc2cccc(S(=O)(=O)N(C)C)c2)c2ccccc2n1,-,-,-,-,-,.,.
CCOC(=O)C(C)Sc1nc2c(c(-c3cccs3)c1C#N)CCC2 (stereo unspecified),-,-,-,-,-,.,.

# Bioassay records deposited in PubChem BioAssay by The Scripps Research Institute Molecular Screening Center.
